Data: article PMC8742645 (Clinical and Translational Science, 2021)
Values joined by “and” are separate entries in the source; they are usually repeats but may differ in a detail not shown here. Identical values can stand only once. Like-named read-outs stand apart in the source and are kept apart here. Marks after values point to notes of the source that are not given here.

Key:
[1] = Clinical DDI study: safety; assay type: in vivo, human
[2] = Single and multiple ascending dose study, observed PK; assay type: in vivo, human
CYP3A5 = CYP3A5 (Homo sapiens, UniProt P20815); assay: Recombinant human CYP enzyme kinetics; assay type: in vitro ADME
Chain of CYP3A5 (P20815 whole entry): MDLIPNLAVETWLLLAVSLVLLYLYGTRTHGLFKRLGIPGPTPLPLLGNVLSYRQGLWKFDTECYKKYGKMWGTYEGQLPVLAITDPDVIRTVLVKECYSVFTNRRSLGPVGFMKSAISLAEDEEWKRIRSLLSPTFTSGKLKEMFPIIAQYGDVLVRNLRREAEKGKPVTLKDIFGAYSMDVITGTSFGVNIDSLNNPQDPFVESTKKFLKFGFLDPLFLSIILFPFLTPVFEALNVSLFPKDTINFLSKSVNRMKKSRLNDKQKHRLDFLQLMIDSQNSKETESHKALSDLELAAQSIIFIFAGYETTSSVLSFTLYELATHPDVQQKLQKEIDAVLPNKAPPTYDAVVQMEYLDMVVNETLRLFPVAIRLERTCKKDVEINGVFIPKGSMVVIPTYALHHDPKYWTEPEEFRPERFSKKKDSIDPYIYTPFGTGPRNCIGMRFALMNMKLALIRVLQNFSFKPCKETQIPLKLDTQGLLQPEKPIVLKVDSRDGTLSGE

Caco-2 cells = assay: Caco-2 permeability of remibrutinib; assay type: in vitro ADME; settings: Caco-2, passive
Outline: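 Human Caco-2 cell system, also used to test the compound as a substrate of ATP-binding cassette efflux transporters (P-gp). Passive apparent permeability (Papp, cm/s) was taken from these experiments to predict the fraction absorbed (Fa) in the PBPK model.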

human liver microsomes = assay: Oxidative metabolism kinetics in pooled HLM; assay type: in vitro ADME
[3] = assay type: in vivo, human; settings: for Vd: 100 µg; for half-life / Tmax: whole blood; for half-life: t 1/2, arithmetic mean; for Tmax: po
Outline: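 Healthy adults, open-label single-sequence three-period crossover. Oral doses: 50 mg alone (day 3, 1 h after 240 ml 10% glucose), 20 mg 1 h after 240 ml grapefruit juice, and 20 mg 1 h after the second ritonavir 100 mg dose. Stable-isotope-labelled i.v. microtracer 100 µg given 2 h post-oral in periods 1 and 3. Blood measured by LC-MS/MS; dose-normalised; mixed-ANOVA geometric mean ratios.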

CYP3A4/5 = assay: Correlation analysis with HLM from 16 individual donors; assay type: in vitro ADME, human
[4] = rat in vivo; ref data on file, Novartis; cited from earlier work
CYP2B6 = biological target: T1, CYP2B6 (Homo sapiens, UniProt P20813); assay: Recombinant human CYP enzyme kinetics; assay type: in vitro ADME
T1 sequence (P20813 1-491): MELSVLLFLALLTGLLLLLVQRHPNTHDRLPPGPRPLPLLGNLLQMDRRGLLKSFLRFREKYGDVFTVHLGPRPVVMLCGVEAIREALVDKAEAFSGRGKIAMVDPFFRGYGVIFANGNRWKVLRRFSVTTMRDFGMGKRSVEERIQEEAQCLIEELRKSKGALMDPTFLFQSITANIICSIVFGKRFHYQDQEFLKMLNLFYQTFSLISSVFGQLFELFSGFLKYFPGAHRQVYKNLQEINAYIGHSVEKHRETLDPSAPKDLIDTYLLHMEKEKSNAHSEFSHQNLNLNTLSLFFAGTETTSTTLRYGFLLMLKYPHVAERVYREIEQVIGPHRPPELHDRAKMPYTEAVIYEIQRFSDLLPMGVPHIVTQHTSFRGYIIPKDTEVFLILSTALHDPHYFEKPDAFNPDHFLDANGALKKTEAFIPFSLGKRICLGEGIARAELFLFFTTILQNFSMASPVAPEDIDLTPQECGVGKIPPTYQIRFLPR

CYP3A4 = CYP3A4 (Homo sapiens, UniProt P08684); assay type: in vitro ADME
Chain of CYP3A4 (P08684 whole entry): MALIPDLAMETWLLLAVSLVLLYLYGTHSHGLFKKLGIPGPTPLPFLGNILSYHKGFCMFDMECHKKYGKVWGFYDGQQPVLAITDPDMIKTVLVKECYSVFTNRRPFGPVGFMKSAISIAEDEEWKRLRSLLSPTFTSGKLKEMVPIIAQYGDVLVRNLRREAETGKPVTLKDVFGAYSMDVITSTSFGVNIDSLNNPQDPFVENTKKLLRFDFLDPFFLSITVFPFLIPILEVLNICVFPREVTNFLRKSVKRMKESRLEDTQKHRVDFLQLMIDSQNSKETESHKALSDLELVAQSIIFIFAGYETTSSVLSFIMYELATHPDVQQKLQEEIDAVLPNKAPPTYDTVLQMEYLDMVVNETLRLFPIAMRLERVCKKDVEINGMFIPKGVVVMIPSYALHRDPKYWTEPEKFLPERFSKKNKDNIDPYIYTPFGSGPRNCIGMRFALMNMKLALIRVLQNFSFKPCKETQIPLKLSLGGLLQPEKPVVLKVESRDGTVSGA

P-gp = P-gp (Homo sapiens, UniProt P08183); assay: Efflux transporter substrate assessment in Caco-2 cells; assay type: in vitro ADME
Chain of P-gp (P08183 whole entry): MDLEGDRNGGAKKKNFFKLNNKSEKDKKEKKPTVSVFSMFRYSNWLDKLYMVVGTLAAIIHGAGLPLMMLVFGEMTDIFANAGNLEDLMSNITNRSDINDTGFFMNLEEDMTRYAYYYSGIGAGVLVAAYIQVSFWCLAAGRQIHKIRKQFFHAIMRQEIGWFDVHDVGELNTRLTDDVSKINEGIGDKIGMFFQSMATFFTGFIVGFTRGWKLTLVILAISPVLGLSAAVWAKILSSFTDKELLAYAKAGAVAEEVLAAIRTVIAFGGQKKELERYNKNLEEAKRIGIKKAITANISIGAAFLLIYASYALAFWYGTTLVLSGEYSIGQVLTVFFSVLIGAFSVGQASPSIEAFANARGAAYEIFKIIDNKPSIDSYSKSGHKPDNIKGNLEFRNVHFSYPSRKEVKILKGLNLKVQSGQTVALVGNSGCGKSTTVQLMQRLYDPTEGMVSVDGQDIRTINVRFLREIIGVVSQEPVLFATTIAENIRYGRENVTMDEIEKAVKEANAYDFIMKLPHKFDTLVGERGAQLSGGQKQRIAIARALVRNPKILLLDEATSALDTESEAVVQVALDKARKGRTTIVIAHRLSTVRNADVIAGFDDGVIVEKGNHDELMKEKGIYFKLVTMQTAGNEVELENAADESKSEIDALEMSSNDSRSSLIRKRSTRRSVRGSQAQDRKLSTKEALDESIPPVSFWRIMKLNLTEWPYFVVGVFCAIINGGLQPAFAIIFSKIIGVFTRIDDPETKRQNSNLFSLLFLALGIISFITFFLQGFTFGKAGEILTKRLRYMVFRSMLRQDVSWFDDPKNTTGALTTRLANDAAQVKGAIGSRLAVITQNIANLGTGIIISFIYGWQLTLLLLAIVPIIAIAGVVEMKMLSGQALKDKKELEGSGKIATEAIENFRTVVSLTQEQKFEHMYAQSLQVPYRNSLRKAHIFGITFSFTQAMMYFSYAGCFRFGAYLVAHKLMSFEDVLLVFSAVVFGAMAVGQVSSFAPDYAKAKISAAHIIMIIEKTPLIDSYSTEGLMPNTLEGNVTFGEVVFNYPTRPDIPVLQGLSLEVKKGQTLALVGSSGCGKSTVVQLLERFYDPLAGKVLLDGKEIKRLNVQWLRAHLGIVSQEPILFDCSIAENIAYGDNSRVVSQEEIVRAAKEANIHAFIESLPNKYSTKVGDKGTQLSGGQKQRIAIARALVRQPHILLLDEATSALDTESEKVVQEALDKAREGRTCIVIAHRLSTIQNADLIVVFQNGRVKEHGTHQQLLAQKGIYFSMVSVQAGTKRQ

CYP2C19 = CYP2C19 (Homo sapiens, UniProt P33261); assay: Recombinant human CYP enzyme kinetics; assay type: in vitro ADME
Chain of CYP2C19 (P33261 whole entry): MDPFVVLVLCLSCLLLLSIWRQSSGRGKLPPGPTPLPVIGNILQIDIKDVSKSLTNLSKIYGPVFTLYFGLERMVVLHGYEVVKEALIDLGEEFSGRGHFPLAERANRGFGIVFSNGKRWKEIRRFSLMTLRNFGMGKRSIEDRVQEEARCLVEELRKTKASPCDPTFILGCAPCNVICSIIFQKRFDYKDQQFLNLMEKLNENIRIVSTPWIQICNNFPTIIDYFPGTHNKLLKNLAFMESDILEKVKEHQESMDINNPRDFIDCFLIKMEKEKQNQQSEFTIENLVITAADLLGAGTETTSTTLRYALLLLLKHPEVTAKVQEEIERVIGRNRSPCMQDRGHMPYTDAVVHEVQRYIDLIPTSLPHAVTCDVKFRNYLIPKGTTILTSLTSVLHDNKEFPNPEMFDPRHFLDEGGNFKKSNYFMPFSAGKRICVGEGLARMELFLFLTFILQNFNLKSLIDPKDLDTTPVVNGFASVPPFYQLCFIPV

[5] = test system: hepatic uptake transporters; assay: Cellular uptake in suspensions of cryo-preserved human hepatocytes; assay type: in vitro ADME; settings: suspended human hepatocytes
[6] = DDI trial with CYP450 enzyme substrate cocktail, steady state; ref unpublished data, Schiller, Huth, Schuhler, Drollmann, Kaul, Woessner, et al. 2021; cited from earlier work
[7] = i.v., Period 1 remibrutinib alone day 3, Geo-mean (%CV)
[8] = i.v., Period 3 remibrutinib + ritonavir, Geo-mean (%CV)
[9] = oral, Period 1 alone 50 mg Day 3, Mean (SD)
[10] = oral, Period 2 20 mg + GFJ Day 5, Mean (SD)
[11] = oral, Period 3 20 mg + RTV Day 7, Mean (SD)
[12] = p.o., Period 1 remibrutinib alone, adjusted Geo-mean, 90% CI
[13] = p.o., Period 2 remibrutinib + grapefruit juice, adjusted Geo-mean, 90% CI
[14] = p.o., Period 3 remibrutinib + ritonavir, adjusted Geo-mean, 90% CI
[15] = p.o., grapefruit juice vs alone, Geo mean ratio, 90% CI
[16] = p.o., ritonavir vs alone, Geo-mean ratio, 90% CI

C=CC(=O)N(C)CCOc1c(N)ncnc1-c1cc(F)cc(NC(=O)c2ccc(C3CC3)cc2F)c1C [remibrutinib]
tolerability ([1]; alone, with grapefruit juice, or with RTV, healthy participants): well‐tolerated | SAEs, deaths, high-grade AEs ([1]; during the trial): No SAEs, deaths, or AEs of high‐grade severity | clinical laboratory evaluations, vital signs, ECG ([1]; except isolated AE of mildly increased white blood cell count in one participant): no clinically relevant changes | AEs rated grade 1 of all AEs ([1]; occurring in 5 [29.4%] participants): 13/14 | AUC ratio day 12 to day 1 ([2]; declining over dose range 10-600 mg (TMDD effect)): 4.86 to 1.14 | fractional contribution of renal excretion to elimination ([2]; humans): about 1.8% | fm,CYP (contribution to oxidative hepatic metabolism) (CYP3A5): 0.8% | passive permeability (Papp) (Caco-2 cells): 16.5 10^-6 cm/s | apparent intrinsic affinity (Kmapp) (human liver microsomes): 5.43 µM | maximal rate of metabolism (Vmax) (human liver microsomes): 560.7 pmol/min/mg protein | F (absolute bioavailability) ([3]; Observed mean): 33.8 ± 11.5% | F inhibited ([3]; Observed mean, bioavailability in the presence of ritonavir): 80.9% and 80.9 ± 11.5% | Fg ([3]; Observed mean, from grapefruit juice AUC ratio): 78.9% and 78.9 ± 15.6% | Fa ([3]; Observed, calculated Fa = F/Fg/Fh): 86.9% and 86.9^e % | Fh ([3]; Observed, calculated Fh = AUCratio,iv/(AUCratio,po * Fg), ritonavir DDI study): 49.3^d % | fm (CYP3A4) ([3]; Observed, from i.v. exposure increase with ritonavir): 40% | CYP3A4-mediated hepatic first-pass metabolism (100%-Fh) ([3]; calculated): 50.7% | product of Fg and Fh ([3]; calculated / clinically determined values): 39% | Vd ([3]; human, blood, intravenous): 0.81 ± 0.22 L/kg | Vd ([3]; human, blood, iv): 63.1 L | clearance ([3]; human, blood, iv, 0.1 mg): 1170 mL/min | systemic CL as share of hepatic blood flow (87 L/h) ([3]; human, in vivo): ~ 80% | half-life ([3]; human, oral, 50 mg, remibrutinib alone): 6.58 h | half-life ([3]; human, oral, with RTV): 12.1 h | half-life ([3]; human, oral, with grapefruit juice): 7.13 h | Tmax ([3]; human, 50 mg, median, remibrutinib alone): 1 h | Tmax ([3]; human, 50 mg, minimum-maximum, remibrutinib alone): 0.5 to 2.5 h | Tmax ([3]; human, median, with RTV): 0.72 h | Tmax ([3]; human, median, with grapefruit juice): 0.73 h | Tmax ([3]; human, minimum-maximum, with RTV): 0.5 to 1.5 h | Tmax ([3]; human, minimum-maximum, with grapefruit juice): 0.5 to 2 h | AUC0-24 h norm by dose [3, 7]: 14.2 (21.8%) h*ng/ml/mg | AUCinf norm by dose [3, 7]: 14.5 (17.9%) h*ng/ml/mg | AUClast norm by dose [3, 7]: 13.9 (22.3%) h*ng/ml/mg | AUC0-24 h norm by dose [3, 8]: 23.8 (31.0%) h*ng/ml/mg | AUCinf norm by dose [3, 8]: 24.8 (33.3%) h*ng/ml/mg | AUClast norm by dose [3, 8]: 23.5 (31.0%) h*ng/ml/mg | AUC0-24 h norm by dose, Ratio period 3 / period 1 ([3]; i.v., ritonavir vs alone): 1.67 | AUCinf norm by dose, Ratio period 3 / period 1 ([3]; i.v., ritonavir vs alone): 1.70 | AUClast norm by dose, Ratio period 3 / period 1 ([3]; i.v., ritonavir vs alone): 1.68 | Cmax norm by dose, Ratio period 3 / period 1 ([3]; i.v., ritonavir vs alone): 0.89 | AUC0-24 h norm by dose [3, 9]: 4.89 ng·h/mL/mg | Cmax norm by dose [3, 9]: 2.77 ng/mL/mg | AUC0-24 h norm by dose [3, 10]: 6.28 ng·h/mL/mg | Cmax norm by dose [3, 10]: 3.27 ng/mL/mg | AUC0-24 h norm by dose [3, 11]: 20.3 ng·h/mL/mg | Cmax norm by dose [3, 11]: 9.00 ng/mL/mg | AUC0-24 h norm by dose [3, 12]: 4.49 (3.83, 5.26) h*ng/ml/mg | AUCinf norm by dose [3, 12]: 4.66 (3.92, 5.54) h*ng/ml/mg | AUClast norm by dose [3, 12]: 4.37 (3.73, 5.13) h*ng/ml/mg | Cmax norm by dose [3, 12]: 2.45 (1.99, 3.02) ng/ml/mg | AUC0-24 h norm by dose [3, 13]: 5.80 (4.95, 6.80) h*ng/ml/mg | AUCinf norm by dose [3, 13]: 5.98 (4.97, 7.19) h*ng/ml/mg | AUClast norm by dose [3, 13]: 5.80 (4.93, 6.81) h*ng/ml/mg | Cmax norm by dose [3, 13]: 3.03 (2.45, 3.75) ng/ml/mg | AUC0-24 h norm by dose [3, 14]: 19.2 (16.4, 22.5) h*ng/ml/mg | AUCinf norm by dose [3, 14]: 20.1 (16.9, 23.8) h*ng/ml/mg | AUClast norm by dose [3, 14]: 19.7 (16.7, 23.1) h*ng/ml/mg | Cmax norm by dose [3, 14]: 8.15 (6.59, 10.1) ng/ml/mg | AUCinf norm by dose, Ratio period 2 / period 1 [3, 15]: 1.28 (1.09, 1.51) | AUClast norm by dose, Ratio period 2 / period 1 [3, 15]: 1.33 (1.19, 1.47) | AUCinf norm by dose, Ratio period 3 / period 1 [3, 16]: 4.31 (3.76, 4.94) | AUClast norm by dose, Ratio period 3 / period 1 [3, 16]: 4.50 (4.05, 4.99) | correlation of metabolism rate with CYP3A4/5 activity, R (CYP3A4/5; midazolam): 0.989 | correlation of metabolism rate with CYP3A4/5 activity, R (CYP3A4/5; testosterone): 0.986 | excretion of unchanged remibrutinib into the bile [4]: 0.4 % of the dose | fm,CYP (contribution to oxidative hepatic metabolism) (CYP2B6): 0.3% | Vmax (CYP3A4; CYP3A4): 16.3 pmol/min/pmol CYP | Km (CYP3A4; read-out: Km,u, CYP3A4, unbound): 1.51 µM | P-gp substrate (P-gp): identified as a P‐gp substrate | fm,CYP (contribution to oxidative hepatic metabolism) (CYP2C19): 1% | uptake clearance with inhibitors of hepatic uptake transporters [5]: not affected | observed AUCtau [6]: 916 ng·h/mL | observed Cmax [6]: 334 ng/mL
